Published values pooled from the literature.
Lines come from different studies, so protocols differ.
Target: Serine/threonine-protein kinase MARK1 (MARK1, Homo sapiens, UniProt Q9P0L2)

SMILES	read-out	mode	technique	concentration	quantity	value
CS(=O)(=O)NCC[C@H](NC(=O)c1cncc2c1cnn2-c1ccc(F)cc1)c1ccnc(S(C)(=O)=O)c1	cell-free assay		competition with immobilised ligand	1 µM	remaining binding	92%
CCCS(=O)(=O)Nc1ccc(F)c(C(=O)c2c[nH]c3ncc(-c4ccc(Cl)cc4)cc23)c1F	enzyme activity	inhibitor		1 µM	inhibition	< 10%
CNC(=O)c1cc(Oc2ccc(NC(=O)Nc3ccc(Cl)c(C(F)(F)F)c3)cc2)ccn1	enzyme activity	inhibitor		0.3 µM	inhibition	9%
COc1cc2ncnc(Nc3ccc(F)c(Cl)c3)c2cc1OCCCN1CCOCC1	cell-free assay			0.5 µM	remaining signal	116%
O=C(NCCCNc1nc(Nc2cccc(NC(=O)N3CCCC3)c2)ncc1C1CC1)C1CCC1	enzyme activity	inhibitor	radiometric	1 µM	remaining activity	-4%
C[C@@]1(Cc2ccc(C#N)cc2)C(=O)N(c2cc(Cl)cc(Cl)c2)c2ncc(C(=O)NC3(c4nc(C5CCC5)no4)CC3)n21	cell-free assay		competition with immobilised ligand	1 µM	remaining binding	100%
COc1cc2ncnc(Nc3ccc(Oc4ccccc4)c(C)c3C)c2cc1OC	enzyme activity	inhibitor		1 µM	inhibition	2%
CNc1cccc2cc(C(=O)Nc3ccc(C(=O)O)cc3)c(=O)[nH]c12	enzyme activity	inhibitor		10 µM	inhibition	-26%
O=C(Nc1cccc(Nc2ncc(Br)c(NCCc3cnc[nH]3)n2)c1)N1CCCC1	enzyme activity	inhibitor	radiometric	1 µM	remaining activity	-4%
COc1cc(Nc2cnc(C#N)c(O[C@H](C)CN(C)C)n2)ncc1-c1cnn(C)c1	enzyme activity	inhibitor	radiometric	1 µM	remaining activity	95%
O=C(NCc1ncc(C(F)(F)F)cc1Cl)c1ccc2c(c1)C1(CCS(=O)(=O)CC1)[C@H](C1CC1)N2S(=O)(=O)c1ccc(F)cc1	cell-free assay		competition with immobilised ligand	1 µM	remaining binding	100%
C#Cc1cccc(Nc2ncnc3cc(OCCOC)c(OCCOC)cc23)c1	cell-free assay			0.5 µM	remaining signal	130%
CSc1cccnc1N1CCN(Cc2nc3ccccc3[nH]2)CC1	cell-free assay		competition with immobilised ligand	1 µM	remaining binding	100%
N#CCCc1ccc2c(c1)-c1[nH]c3ccc([N+](=O)[O-])cc3c1CC(=O)N2	cell-free assay			0.5 µM	remaining signal	67.4%
Brc1cnc(Nc2cccc(CN3CCOCC3)c2)nc1NCCc1c[nH]cn1	enzyme activity	inhibitor	radiometric	1 µM	remaining activity	-3%
Cc1ccc(NC(=O)c2ccc(C)c(C(F)(F)F)c2)cc1C#Cc1nn(C2CCC(O)CC2)c2ncnc(N)c12 (centres unmarked)	cell-free assay			10 µM	remaining signal	94%

SMILES	read-out	mode	technique	concentration	quantity	value
Cc1sc(C(=O)NC2COC2)cc1-n1cc(NC(=O)Nc2c(F)cccc2Cl)cn1	enzyme activity	inhibitor		10 µM	remaining activity	95.3%
CS(=O)(=O)N1CCCC(NC(=O)[C@H](CCC2CCCCC2)NC(=O)c2ccc(CNc3ncnc4c3nnn4-c3ccccc3)cc2)C1 (some centres unmarked)	cell-free assay		competition with immobilised ligand	0.1 µM	remaining binding	74%
COc1cc2c(N3CCN(C(=O)Nc4ccc(OC(C)C)cc4)CC3)ncnc2cc1OCCCN1CCCCC1	cell-free assay			0.5 µM	remaining signal	89.9%
Cc1cc(NC(=O)c2cccc3cc(-c4cccc5[nH]nc(N)c45)ccc23)ccc1F	enzyme activity	inhibitor		0.1 µM	activity vs control	133%
CN1CCc2cc(Nc3ncc(C4CC4)c(NCCCNC(=O)C4CCC4)n3)ccc2C1	enzyme activity	inhibitor	radiometric	1 µM	remaining activity	-1%
Nc1ncnc2occ(-c3ccc(NC(=O)Nc4cc(C(F)(F)F)ccc4F)cc3)c12	cell-free assay	inhibitor		20 µM	remaining signal	34%
NS(=O)(=O)c1ccc(CNc2nc(Nc3cccc(NC(=O)N4CCCC4)c3)ncc2C2CC2)cc1	enzyme activity	inhibitor	radiometric	1 µM	remaining activity	94%
Cc1ccc(Nc2nccc(N(C)c3ccc4c(C)n(C)nc4c3)n2)cc1S(N)(=O)=O	enzyme activity	inhibitor		10 µM	inhibition	26%
O=C(NCCCNc1nc(Nc2cccc(NC(=O)N3CCCC3)c2)ncc1I)c1cccs1	enzyme activity	inhibitor	radiometric	1 µM	remaining activity	-5%
FC(F)(F)Oc1cccc(-c2cnc3ccc(-c4ccncc4)nn23)c1	enzyme activity	inhibitor	radiometric	5 µM	activity vs control	95%
O=S(=O)(NC1CCC(c2cc(F)ccc2F)(S(=O)(=O)c2ccc(Cl)cc2)CC1)C(F)(F)F (centres unmarked)	cell-free assay		competition with immobilised ligand	1 µM	remaining binding	100%
CCN(CC)CCNC(=O)c1c(C)[nH]c(/C=C2\C(=O)Nc3ccc(F)cc32)c1C	enzyme activity	inhibitor		0.3 µM	inhibition	50%
COc1cc(-c2cn(C3CCc4ccccc4N(CC(F)(F)F)C3=O)nn2)ccc1-n1ccc(C)n1 (centres unmarked)	cell-free assay		competition with immobilised ligand	1 µM	remaining binding	99%
Cc1nn(CC(F)(F)F)cc1Nc1ncc(Br)c(NCCCNC(=O)C2CCC2)n1	enzyme activity	inhibitor	radiometric	1 µM	remaining activity	8%
CCCCN(CCCC)C(=O)CN1C[C@H](c2cc(OC)c3c(c2)OCO3)[C@@H](C(=O)O)[C@@H]1CC(C)(C)CCC	cell-free assay		competition with immobilised ligand	1 µM	remaining binding	96.5%
NS(=O)(=O)c1ccc(CNc2nc(Nc3cccc(NC(=O)N4CCCC4)c3)ncc2Br)cc1	enzyme activity	inhibitor	radiometric	1 µM	remaining activity	57%
